Results of several laboratories.
Protocols differ between the studies behind these lines.
Target: Dual specificity protein kinase CLK4 (CLK4, Homo sapiens, UniProt Q9HAZ1)

CN(C)c1ncc(F)c(-c2cnn3ncccc23)n1
remaining binding (binding; 1 µM): 61%

O=C(Nc1c[nH]nc1C(=O)NC1CCNCC1)c1cc(F)cc(F)c1
remaining binding (binding, competition with immobilised ligand; 1 µM): 75%

COc1ccnn2ncc(-c3ccnc(N(C)C)n3)c12
remaining binding (binding; 1 µM): 4.2%

O=C(NCCCN1CCOCC1)c1ccc(Nc2nccc(-c3cc4ccccc4s3)n2)cc1
remaining binding (binding, competition with immobilised ligand; 1 µM): 11%

C[C@H]1CCN(c2nccc(-c3cnn4ncccc34)n2)C1
remaining binding (binding; 1 µM): 9.9%

CO[C@@H](C)c1c(Nc2ccc([C@H](N(C)C(=O)C3CCS(=O)(=O)CC3)C(F)(F)F)cc2)cnc2cc(Cl)nn12
remaining binding (cell-free assay, competition with immobilised ligand; 1 µM): 94%

C[C@@H](c1ccc(-n2cnc3c(N)ncnc32)cc1)N1CCc2nn(C)c(Cc3ccccc3)c2C1=O
remaining binding (binding, competition with immobilised ligand; 0.1 µM): 100%

CC1=C(C#N)C(c2ccc3c(c2)c(NC(=O)c2ccccc2C)nn3C)C(C#N)=C(C)N1
remaining binding (cell-free assay, competition with immobilised ligand; 1 µM): 76%

Nc1ncc2c(n1)-c1c([nH]c3ccc(C#CC4CC4)cc13)CCCC2
remaining binding (binding, competition with immobilised ligand; 1 µM): 76%

Cc1cnn2ncc(-c3ccnc(N(C)C)n3)c2c1
remaining binding (binding; 1 µM): 9.7%

Cc1c(NC(=O)c2cc(C(N)=O)nc3cc(F)ccc23)c(C(F)(F)F)nn1Cc1ccc(C(C)(C)C)cc1
remaining binding (cell-free assay, competition with immobilised ligand; 1 µM): 100%

N[C@@H]1CCN(c2nccc(-c3cnn4ncccc34)n2)C1
remaining binding (binding; 1 µM): 25%

O=S(=O)(NC1CCC(c2cc(F)ccc2F)(S(=O)(=O)c2ccc(Cl)cc2)CC1)C(F)(F)F (stereo not shown)
remaining binding (cell-free assay, competition with immobilised ligand; 1 µM): 84%

O=C(c1ccc(Nc2nccc(-c3cc4ccccc4s3)n2)cc1)N1CCC(N2CCCC2)CC1
remaining binding (binding, competition with immobilised ligand; 1 µM): 27%

CN(C)c1nccc(-c2cnc3ncccn23)n1
remaining binding (binding; 1 µM): 14%

C=CC(=O)N1CCC(C(=O)NCC(=O)N2CCN(c3nc(-c4cnc(N)nc4C(F)F)nc(N4CCOCC4)n3)CC2)CC1
remaining binding (binding, competition with immobilised ligand; 1 µM): 100%

O=C(NCCCC1CCCCC1)c1ccc(CNC(=O)c2cnn(-c3ccccc3)c2C(F)(F)F)cc1
remaining binding (cell-free assay, competition with immobilised ligand; 0.1 µM): 100%

COc1cnc(Nc2cccc(S(N)(=O)=O)c2)nc1N1CCN(c2ccccc2)C(=O)C1
remaining binding (binding, competition with immobilised ligand; 1 µM): 93%

Cc1noc([C@H]2C[C@@H](c3ccc(C(F)(F)F)cc3)CN(C(=O)N3CCS(=O)(=O)C3)C2)n1
remaining binding (cell-free assay, competition with immobilised ligand; 1 µM): 83%

O=C(c1ccc(Nc2ncc(Cl)c(-c3ccc(Cl)s3)n2)cc1)N1CCC(N2CCCC2)CC1
remaining binding (binding, competition with immobilised ligand; 1 µM): 2.1%

CC1CCCN1c1nccc(-c2cnn3ncccc23)n1 (stereo not shown)
remaining binding (binding; 1 µM): 55%

Cc1nc(N2CC[C@@H](O)C2)ncc1-c1cc(C(F)(F)F)cc2[nH]ncc12
remaining binding (binding, competition with immobilised ligand; 1 µM): 92%
